Compounds with a hit are over-represented: about 2.5% of the library has one in this group of screens.
T cell modulator – T cell immune modulators affecting CD8 T cell-vesicle binding; 2C CD8+ T cell-vesicle binding, flow cytometry; hits give low values; response (vesicle binding), % at 7 µM; 330,000 tested, 0.068% active; AID 2052;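 active = response, share of CD8 T cells binding vesicles, and their 90th percentile fluorescence all below set limits, cut at about 80% in these data, passing the limit was not always enough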;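 also: values below 100% mean blocked vesicle binding to the CD8+ T cells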
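Benchmarks: naked versus QL9-loaded vesicles / Assay system: purified 2C TCR transgenic mouse naive CD8+ T cells / Technique: high-throughput flow cytometry with anti-B7-1 and anti-CD8 staining / Timing: Cell–vesicle co-incubation 1.5 h at 37 °C, staining 20 min on ice / Read-out: percent CD8+ FL2 mean versus row control / Probe or stimulus: QL9-loaded Drosophila micro-vesicles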
MEKK3 PB1 HTS – raises or lowers MEK5 binding to the human MEKK3 PB1 domain; bead-based flow cytometry, Alexa488-MEK5 binding to MEKK3; actives lie on both sides; 0 = blocked by unlabeled MEK5, 100 = vehicle; binding response (% of control), % at 10 µM; 290,000 tested, 1.4% active; AID 1529;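 active = binding response more than 3 SD above or below the average of its plate-row segment, actives on both sides; inconclusive = wells at one plate position flagged as instrument error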;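 also: Alexa488 bead fluorescence after subtracting the streptavidin-only scavenger bead signal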
UCH37 DUB inh – human UCH37 deubiquitinating enzyme inhibition | Q9Y5K5 | AID 588478 | inhibition, % (test concentration not listed) | 330,000 tested, 0.33% active | purified proteasome/UCH37, Ub-AMC cleavage fluorescence;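 active = mean inhibition over replicate wells above about 20%, limit read from the data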
Target sequence (Q9Y5K5 whole entry, looked up): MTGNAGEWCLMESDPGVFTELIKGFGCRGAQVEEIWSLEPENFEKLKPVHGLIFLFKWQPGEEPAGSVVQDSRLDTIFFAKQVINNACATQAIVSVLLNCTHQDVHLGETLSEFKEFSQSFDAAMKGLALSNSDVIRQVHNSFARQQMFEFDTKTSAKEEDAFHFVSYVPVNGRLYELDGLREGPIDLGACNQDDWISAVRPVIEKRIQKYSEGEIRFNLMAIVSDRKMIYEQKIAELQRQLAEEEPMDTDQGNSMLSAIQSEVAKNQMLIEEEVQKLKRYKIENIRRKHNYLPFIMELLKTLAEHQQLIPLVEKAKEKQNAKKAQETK
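Material: human UCH37 enzyme supplied as purified proteasome complex. Measure: % inhibition of Ub-AMC cleavage fluorescence. Medium: pH 7.4 Tris-HCl (50 mM) with ovalbumin, ATP-MgCl2, DTT. Times: 30 min preincubation with enzyme, 25 min cleavage at room temperature. Detection: AMC fluorescence intensity at 355/460 nm.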
Rce1 inhib – inhibitors of yeast Ras-converting enzyme. 290,000 tested, 0.27% active. yeast membranes, quenched prenylated peptide cleavage fluorescence. calls only. AID 2563;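 active = fall in fluorescence gain of 50% or more versus controls, with final raw signal at or below 3038400; inconclusive = same 50% fall but final raw signal above 3038400; inactive = fall in fluorescence gain under 50%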
Target sequence (Q03530 whole entry, looked up): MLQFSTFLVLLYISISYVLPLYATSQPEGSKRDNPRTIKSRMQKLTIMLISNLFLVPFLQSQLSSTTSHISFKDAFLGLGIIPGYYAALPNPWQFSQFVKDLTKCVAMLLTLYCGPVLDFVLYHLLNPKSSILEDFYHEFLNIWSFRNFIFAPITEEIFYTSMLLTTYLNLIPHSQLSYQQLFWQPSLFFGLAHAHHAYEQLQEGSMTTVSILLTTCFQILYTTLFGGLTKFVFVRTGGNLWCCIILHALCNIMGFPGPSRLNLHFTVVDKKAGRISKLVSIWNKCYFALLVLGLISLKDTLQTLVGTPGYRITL
MEKK2 mut-MEK5 – signal of MEK5 binding to mutant human MEKK2 PB1 domain. bead flow cytometry, Alexa488-MEK5 binding to MEKK2 mutant. percent response, % at 10 µM. 290,000 tested, 0.35% active; in the data active = percent response above about 24%, passing the limit was not always enough
MEKK2 WT-MEK5 – raises or lowers MEK5 binding to wildtype human MEKK2 PB1 domain. bead flow cytometry, Alexa488-MEK5 binding to MEKK2 WT; actives lie on both sides. Q9Y2U5. 290,000 tested, 1.1% active. binding response (% of control), % at 10 µM. AID 1531; in the data active = binding response below about 67% or above about 130%; inconclusive = no clear call, values can overlap the other calls; inactive = in between
MEKK2wt confirm – raises or lowers MEK5 binding to wildtype human MEKK2, retest. AID 1892. 5,900 tested, 2.4% active. binding response (% of control), % at 10 µM. shares compounds with MEKK3 PB1 HTS. bead flow cytometry, Alexa488-MEK5 binding to MEKK2 WT; actives lie on both sides; in the data active = binding response below about 16% or above about 210%; inactive = in between
MEKK2mut-MEK5 – signal of MEK5 binding to mutant human MEKK2, retest. bead flow cytometry, Alexa488-MEK5 binding to MEKK2 mutant. 5,900 tested, 2% active. percent response, % at 10 µM. shares compounds with MEKK3 PB1 HTS; in the data active = percent response mostly above about 71%, no sharp cut-off; inactive = mostly below about 38%;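 also: higher means compound restores mutant binding toward wildtype level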
MEKK3-MEK5 inh – confirmation of inhibitors of MEK5 binding to human MEKK3. shares compounds with MEKK3 PB1 HTS. bead flow cytometry, Alexa488-MEK5 binding to MEKK3; hits give low values. binding response (% of control), % at 10 µM. 5,900 tested, 1.8% active. AID 1894;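 active = binding response below 72% of control, or above a set upper limit, though filed actives all read lower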;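 also: lower values mean stronger disruption of MEK5 binding to MEKK3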
A number is an active result; . = inactive; ? = inconclusive; / = not tested or not shown; [ ] = remark or other dose.

SMILES	T cell modulator	MEKK3 PB1 HTS	UCH37 DUB inh	Rce1 inhib	MEKK2 mut-MEK5	MEKK2 WT-MEK5	MEKK2wt confirm	MEKK2mut-MEK5	MEKK3-MEK5 inh
CC(C)(C)c1cc(NCCCn2ccnc2)n2ncc(-c3ccccc3)c2n1	.	.	.	.	.	145	.	.	.
O=C(NC(Cc1c[nH]c2ccccc12)C(=O)Nc1ccc(F)cc1)c1cccs1 (stereo not given)	.	128.0	.	.	.	.	.	.	.
COc1cc(NC(=O)c2cc(C)nc3ccccc23)cc(OC)c1	.	129	.	.	.	.	.	.	.
Cc1ccc(C)c(S(=O)(=O)NCc2ccncc2)c1	.	137	.	/	.	.	.	.	.
C[N+](C)(C)CCCNC(=O)c1ccc(C=NO)nc1	/	/	.	/	/	/	/	/	/
CCn1c(SCC(=O)Nc2cc(C(C)(C)C)nn2-c2ccccc2)nnc1-c1cccs1	.	151	.	.	.	.	.	.	.
CC(=NO)c1c(C)c2ccccc2n1C	/	/	.	/	/	/	/	/	/
COC(=O)c1ccc(C=NOCC(=O)NCCc2ccc(OC)c(OC)c2)cc1	/	/	.	/	/	/	/	/	/
O=C(NCCN1CCN(Cc2ccccc2)CC1)Nc1cc(Cl)cc(Cl)c1	.	.	.	.	.	139	.	.	.
CCc1nccn1-c1cc(C(C)(C)C)nc2c(-c3ccc(Cl)cc3)cnn12	.	151	.	.	.	.	.	.	.
COc1cc(/C=N/N2CCN(C3c4ccccc4-c4ccccc43)CC2)cc(OC)c1OC	.	130	/	.	.	.	.	.	.
COc1cccc(NC(=S)NCCN2CCOCC2)c1	.	141	.	.	.	.	.	.	.
CCCCN(CC)CCCNC(=S)Nc1ccc2nc(N3CCN(C)CC3)cc(C)c2c1	.	.	.	.	.	142	.	.	.
O=C(O)C(Cc1ccccc1)N1C(=O)/C(=C/C=C/c2ccco2)SC1=S (stereo not given)	/	37[inhibitor]	24	.	.	40[inhibitor]	.	.	.
O=c1sc2ccccc2c(=O)n1Cc1ccccc1F	.	139.0	.	.	.	.	.	.	.
Cc1cc(C(=O)CSc2nc3ccccc3c(=O)[nH]2)c(C)n1CC1CCCO1 (stereo not given)	.	.	/	.	.	.	/	/	/
CCN(CC)CCN(C(=O)CCOc1ccccc1)c1nc2c(F)cc(F)cc2s1	.	.	.	.	.	148.0	.	.	.
COc1ccccc1CCn1cnc2c3cc(C)ccc3n(C)c2c1=O	.	2.0[inhibitor]	.	.	.	2.0[inhibitor]	.	.	.
COC(=O)c1cccc(NC(=O)CSc2nncn2-c2ccccn2)c1	.	.	.	.	.	.	/	/	/
O=C(O)c1ccc(C=NO)cc1	/	/	.	/	/	/	/	/	/
O=C(NCCN1CCN(c2cccc(Cl)c2)CC1)Nc1ccccc1	.	.	.	.	.	.	/	/	/
Cc1ccc(S(=O)(=O)N2CCCN(S(=O)(=O)c3ccc(C)cc3)CC2)cc1	.	36[inhibitor]	.	.	.	.	.	.	.
O=S(=O)(c1ccc(Cl)cc1)N1CCc2ccccc21	.	.	.	/	46	.	.	.	.
C(=Nn1cnnc1)C1CCCCC1	/	/	.	/	/	/	/	/	/
CCC12OC(=N)C(C#N)(C1C)C(C#N)(C#N)C(c1ccccc1)O2 (stereo not given)	.	141	.	.	.	.	.	.	.
SMILES	T cell modulator	MEKK3 PB1 HTS	UCH37 DUB inh	Rce1 inhib	MEKK2 mut-MEK5	MEKK2 WT-MEK5	MEKK2wt confirm	MEKK2mut-MEK5	MEKK3-MEK5 inh
Cc1cc(=O)[nH]c(SCC(=O)NCc2ccco2)n1	.	.	.	.	.	.	/	/	/
COc1cccc(C=NNS(=O)(=O)c2ccccc2)c1OC	/	/	.	/	/	/	/	/	/
O=C(Nc1nc2c(s1)CN(Cc1ccccc1)CC2)C1CCC1	.	.	.	.	.	.	/	/	/
COc1cc(OC)c(OC)cc1C=NNC(=S)NCCN1CCOCC1	/	/	.	/	/	/	/	/	/
COc1ccc(NS(=O)(=O)c2cc(C(=O)N3CCN(C(C)=O)CC3)ccc2Cl)cc1	.	71.0[inhibitor]	.	/	.	.	.	.	.
COc1ccccc1-c1cc(C(=O)NC2CCN(C)CC2)c2ccc(Cl)c(C)c2n1	.	.	.	.	28	155	.	.	.
O=C(Nc1ccnn1C1CCN(C/C=C/c2ccccc2)CC1)c1cccc(F)c1	.	.	.	.	.	140.0	.	.	.
O=C(NN=C(Cc1ncc[nH]1)c1ccccc1)c1cccnc1	/	/	.	/	/	/	/	/	/
COc1cc(C=NNS(=O)(=O)c2ccc(Br)cc2)ccc1O	/	/	.	/	/	/	/	/	/
CCc1cc(C(Cc2ccccn2)=NO)c(O)cc1O	/	/	.	/	/	/	/	/	/
CC(C)(C)C(=O)Nc1ccc(S(=O)(=O)c2ccc(NC(=O)C(C)(C)C)cc2)cc1	.	.	.	.	.	.	/	/	/
CN(C)CCNC(=O)COc1ccc(C23CC4CC(CC(C4)C2)C3)cc1	.	.	.	.	.	151	.	.	.
CCC(=O)N(CCc1ccccc1)Cc1cc2cc(OC)ccc2[nH]c1=O	.	135.0	.	.	.	.	.	.	.
COc1ccc(-c2nc3ncccc3o2)cc1NC(=O)c1cccs1	.	.	.	.	.	.	/	/	/
CCOC(=O)C(=NNc1ccccc1)P(=O)(c1ccccc1)c1ccccc1	/	/	.	/	/	/	/	/	/
CCC(=O)c1ccc2c(c1)OCCO2	.	.	.	.	.	.	/	/	/
Cc1nnc(C)n1N=Cc1cc(Br)ccc1O	/	/	.	/	/	/	/	/	/
Nc1ccc(Sc2nnnn2-c2ccccc2)c(Cl)c1	.	1.0[inhibitor]	.	.	.	-3.0[inhibitor]	.	.	.
Nc1nonc1-c1nc2ccccc2n1CC(=O)NN=Cc1ccc(-c2ccc(Cl)cc2)o1	/	/	.	/	/	/	/	/	/
CCCC(=NNC(=O)c1csc(C)c1C)c1cccs1	/	/	.	/	/	/	/	/	/
Cc1ccc(C(=O)C[n+]2cc(Br)cc(Br)c2)cc1[N+](=O)[O-]	.	.	/	.	51	.	.	.	.
O=C(NCC1CCCO1)C1CCCN1C(=O)Nc1ccc(Cl)c(Cl)c1 (stereo not given)	.	4.0[inhibitor]	.	.	.	5.0[inhibitor]	.	.	.
CCCCCOc1ccc(C(=O)NCCC(=O)NCCCC(=O)OCC)cc1	.	.	.	.	.	.	/	/	/
CC(=O)c1ccc(NC(=S)Nc2ccc3[nH]c(=O)[nH]c3c2)cc1	.	5.0[inhibitor]	.	.	.	7.0[inhibitor]	.	.	.
